Laboratory results published in the EternaBench riboswitch data.

System: MS2 coat protein
Assay: apparent Kd, MS2 coat protein; higher = weaker binding; RNA-MaP array; FMN 200 µM where present
Procedure, shortened: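 Stalled E. coli RNA polymerase transcribed each design on Illumina sequencing-chip clusters. The clusters were titrated with SNAP-549-labelled MS2 coat protein, starting at 0.7 or 1.5 nM and doubling up to 3 µM, first without ligand and then with constant ligand, in 100 mM Tris-HCl pH 7.5, 80 mM KCl, 4 mM MgCl2, BSA, DTT, yeast tRNA and Tween-20. Green signal was normalised to red-channel RNA signal and to the control-cluster median Fmax. The apparent Kd is the median of filtered binding-curve fits made for each cluster.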

[1] = designed as: OFF switch for flavin mononucleotide, no ligand
[2] = ligand present: flavin mononucleotide, designed as: OFF switch for flavin mononucleotide
[3] = designed as: ON switch for flavin mononucleotide, no ligand
[4] = ligand present: flavin mononucleotide, designed as: ON switch for flavin mononucleotide

| Sequence | apparent Kd [1] [nM] | apparent Kd [2] [nM] | apparent Kd [3] [nM] | apparent Kd [4] [nM] |
| --- | --- | --- | --- | --- |
| CUGAGCAAUGUAGGAUAUCGACUGGAAUACAGUCGAGAAGGACAUGAGGAUCACCCAUGUAAAUGAGUGAAUAAUAAAGCUCAG | 735 | 345 | – | – |
| UGAAAUCAUGUAGGAUAUGCAUGGCGAAGCUACGCAGAAGGACAUGAGGAUCACCCAUGUUAUAGCUACCCAAUUCGGUGGCAA | 56.3 | 152 | – | – |
| AAAUAGAAUGAGGAUAUCGUAUUAUAUUUAGUACGAGAAGGCAUUACAUGAGGAUCACCCAUGUUUUGUUGGGA | 21.8 | 57.9 | – | – |
| CGAUAGUGUCGUUAUCCGUAGCGAACAUGAGGAUCACCCAUGUAGGAUAUGUUACUAAACUAGUAACAGAAGGGCGUGAGUCUU | 129 | 161 | – | – |
| UGUCUAUUUGAAGGAUAUCUAAGCAUAAACCAGAGAGAAGGUCAAUUAUACAUGAGGAUCACCCAUGUUGAGAUUAAUGGGUUA | 27.1 | 40.3 | – | – |
| GGAGCCAGCACCGAGGAUAUUCAUAUUAAAACAUGAGGAUCACCCAUGUAGGCCAGAAGGCCUUGGGAGAAGGCGGACUGGCUCG | – | – | 206 | 11.4 |
| AGUUGACGAGAAGGAUAUCCGAACCUUUAAAGAGGAGAAGGUCUAUCAACAUGAGGAUCACCCAUGUACAUCGCUCGGGUGUCC | 82.2 | 306 | – | – |
| AUAAUUUUAUAAUUCUAUAUAUUCAGAAGGCAUAACAUGAGGAUCACCCAUGUAAAUUAAUGUUAUGAGGAUAUGAUUCGGUUA | 13.9 | 67.3 | – | – |
| CGUGUUGACGAAGGAUAUGGAUACAUGAGGAUCACCCAUGUAUAUUUUGUGAUCAUAUUUAUGAUCCAGAAGGUCGUUGACACG | 56.9 | 131 | – | – |
| UGGUACAUCGGAGGAUAUCAUGUAGAUACAUGAGGAUCACCCAUGUCGAUGGAGACAUCGGAGAUUGAGAAGGCCGAUGUACCU | – | – | 612 | 31.7 |
| GUAUCUUAUGUGAGGAUAUAUUAUGUCUUGGUGUAGUAGAAGGCACAUGAGGAUCACCCAUGUCCUAUUGGUCU | 40.9 | 116 | – | – |
| AUUUUUUGUCAUGUACAUGAGGAACAUGAGGAUCACCCAUGUAGAAGGAAUUUUUUUAAGUUUAGUUAGGAUAUACAUAUAUUU | 53.9 | 30 | – | – |
| UGAAACUACGAGAAGGACAUGUGGUCCUUCAGUUACAUGAGGAUCACCCAUGUAGGAUAUCGUAGUUUCAGGAUCGUGAGAUCC | 32.8 | 11.7 | – | – |
| GCCGCACAUGAGGAUCACCCAUGUAAUUACAUGGGAGGAUAUCAGUGCUCGAAAGAGCACUGAGAAGGCCUGAGGC | – | – | 81.3 | 1070 |
| UAAAUACAUGAGGAUCACCCAUGUGAGGAUAUCCGAUGAUUCGGAGAAAUGACCCGUUGGAGAAGGCAUAGGGC | 30.8 | 22.7 | – | – |
| ACUCGAUUUUUGGGUUUACUAUAUGAGGAUAUCAUACAUCUAUACAUGAGGAUCACCCAUGUUACUGAGAAGGCAUAUAUAAUA | – | – | 17.3 | 6.77 |
| AUCAGCUCGUCAGGAUAUACGUCACUGCGUCAGAAGUGUGGUAAGAUCACAUGAGGAUCACCCAUGUAGAAGGGACGAGCUGAU | 23.4 | 253 | – | – |
| GUUACACAUGAGGAUCACCCAUGUAAGGAUAUGCUGCGGUCGCGCUGACGUGACUGCAGCAGAAGGUACAAAUG | 77.4 | 92.1 | – | – |
| UAUAAGUCUCAUGUAACAUGAGGAUCACCCAUGUCAUAUUGUAGAAGGAUGAUAAUAUGUAUAUCAUAGGAUAUACUAUAUGUU | 20.9 | 19.6 | – | – |
| CACAAGAAAGUCGAAGGUUGAAGUAGAAGGUUUAUAACAUGACAUGAGGAUCACCCAUGUGCCAAGAAGGAUAUGCUUUAAUCG | 11.4 | 9.43 | – | – |
| GCACUGGAUGUAGGAUAUCAGGACGAUAAGUCCUGAGAAGGACAUGAGGAUCACCCAUGUAAAACUUCACCAGUGCAUAAUAUA | 13.3 | 15.9 | – | – |
| CUAGCUAUCGGAGGAUAUUCAUACCGGAAACGGACAUGAGGAUCACCCAUGUGCGGAAACGCUUGGGAGAAGGCCGAUAGCUAG | – | – | 210 | 18.9 |
| AAGGACUGAAUAAAUAACUCAAAUACAUGAGGAUCACCCAUGUAGGAUAUCGUCAGGAAUACUGACGAGAAGGACAUACAGUCC | 14 | 20.2 | – | – |
| AAACAUGUCCGAGGAUAUCUGAGAUUAUUUUCAAGAGAAGGCGGACAUGAGGAUCACCCAUGUCUCUCCUCAUCAACUCCAAAU | 8.61 | 54.5 | – | – |

| Sequence | apparent Kd [1] [nM] | apparent Kd [2] [nM] | apparent Kd [3] [nM] | apparent Kd [4] [nM] |
| --- | --- | --- | --- | --- |
| AAAAAGUCAGGAUAUAUCAAAAAAAAAGAAAAAAAAAAAAGAUAGAAGGGACAUGAGGAUCACCCAUGUAAAAA | 50.9 | 42.1 | – | – |
| UAUUAUAGCAGUGUAUUAAGAUCACAUGAGGAUCACCCAUGUAGAAGGUAUAAGCAAUAUGCUAAUAAGGAUAUACAACACUGC | 8.13 | 27.5 | – | – |
| GGUACCAACACAGGAUAUGCUUUCCUUUGGGAAGCAGAAGGGUGAAAACAUGAGGAUCACCCAUGUGGUACCGGGCGUGAGCCC | – | – | 534 | 39 |
| GUUUUACAUGAGGAUCACCCAUGUGAGGAUAUAUUGUUAAUAGUGAUAAUUAUUGGUGGUAGAAGGCGCGUGAU | 46.8 | 39.7 | – | – |
| GCGAGCAUACAGAAGGGAUCGUCGUCGCGGCUGUCAGGAUAUGUAGCUUGGCCUAAACAUGAGGAUCACCCAUGUAUAAUGCUA | – | – | 111 | 18.6 |
| UAGAAGUCAGGAUAUGCAUGGCGGGACUUGCGUCGUGGCGUGCAGAAGGGACAUGAGGAUCACCCAUGUGGAGG | 152 | 219 | – | – |
| ACAAAUGGAGGAUAUACAUGAGGAUCACCCAUGUAUAUCCUACAUAUGUGAUAAAAAUGUAGAAGGCCAUUUGA | 11.6 | 10.8 | – | – |
| UUGCGGUAGGAGAAGGACAGAGGCUUCAUUACAUACAUGAGGAUCACCCAUGUAGGAUAUCCUACCUAACGCGGCCUCCUCCUG | 11.1 | 19.8 | – | – |
| GCGUGGUUCUAGAAGGUGCUAGCGAUAAGCUAGCAAGGAUAUAGACAUGAGGAUCACCCAUGUCUUAGUGAAAUCGACACACGC | 5.35 | 5.34 | – | – |
| AAAAAACAUGAGGAUCACCCAUGUCUUCGGACGUGAGGAUAUGUACAGACUUCGGUCUGUACAGAAGGCAUGUCAA | – | – | 212 | 25.9 |
| AGGUGAGCCGUCAGGAUAUGCGUUCCGUAGGGUCAGCAGAAGGGACAUGAGGAUCACCCAUGUUUCGCACGUGG | 34.2 | 71.1 | – | – |
| UAUAUAUAGUAAGGAUAUGUAAUAAUUUUAUAAACAGAAGGUACUGACAUGAGGAUCACCCAUGUUUUAGUGUGGGCAUGUAGA | 83.9 | 151 | – | – |
| GUUAGUUAAGGAUAUACAGGGAGCCGCGGCGUCUCGCCGCAACAUGAGGAUCACCCAUGUAGAAGGUAGCCAUU | 31.3 | 66.6 | – | – |
| AUGUCUCUAGGAUAUUAGCGGAUCUACAUGAGGAUCACCCAUGUCGUGUCGCAGAUGUGCUGAGAAGGAGAGCACA | 15.2 | 19 | – | – |
| UACAUUAACAUGAGGAUCACCCAUGUUGGCCAGUCUCACACCAGAAGGCACGUAGAGCACAACAGUGAGGAUAUGGGUGACAUA | – | – | 218 | 98.7 |
| AACCCUUGAGGAUAUUAAACAAAUCACAUGAGGAUCACCCAUGUGCAUACCUCGUGGCUUUGAGAAGGCAGUCGGG | 34.9 | 39.2 | – | – |
| GAGUCUCUAUUAGAACCGAUACGAACAUGAGGAUCACCCAUGUAGGAUAUGCUAAAAGUUGUGUUGCAGAAGGACAUUUAAUGC | 11.2 | 10.9 | – | – |
| GUCUUCCUAGGAUAUACAUGAGGAUCACCCAUGUAAAGUUUCGUCAAAGGAUAAUCGAGUAGAAGGAGGUGGAU | 15 | 17.2 | – | – |
| AAUAAGGUCACAGGAUAUACUACAUCCAAUGCGGUAGAAGGGUGACACUUACUGUGCAGACAUGAGGAUCACCCAUGUAACCAC | – | – | 53 | 10.4 |
| ACGACGAAAGUCGAACGAUGUAGCAGAAGGACAUGAGGAUCACCCAUGUCAGCUGUAACAGCCAUGUAGGAUAUGCUACAUCGU | 4.29 | 5.41 | – | – |
| CGUCCGUGGGUAGUGAUCGUACAUGAGGAUCACCCAUGUGAGAAGGAUAUGCAUGCACGUGGACAGCAGAAGGUCUCACAACAA | 238 | 101 | – | – |
| GCAGCGUCUGCAGGAUAUCAGCACGUGUAGUGCUGAGAAGGGCACAUGAGGAUCACCCAUGUGAUCAAUUAAUAGACAUGCUGC | 6.98 | 15.5 | – | – |
| CUCCUCGAAGGAUAUACUGUGGAUCAUAAGUCAGGGAGGUUACAUGAGGAUCACCCAUGUAGAAGGUCGAGGUG | 67.2 | 428 | – | – |
| GAAUAGGCAGGAUAUACAUGAGGAUCACCCAUGUGCCGGCGAAAGGUACGUUCGAAAGGUAGAAGGGCCUAAAC | 78.6 | 288 | – | – |
